Laboratory results reported in ChEMBL document CHEMBL3272299, “Antineoplastic agents. 1. N-Protected vinyl, 1,2-dihaloethyl, and cyanomethyl esters of phenylalanine” (J Med Chem, 1977).
Activity calls are given as the source filed them. The calls are words filed in the database; no cut-off is given here.

Key:
Ehrlich [1] = assay: Antitumor activity against mouse EAC allografted in CF1 mouse assessed as inhibition of tumor growth at 33 mg/kg/day measured on day 7; format: functional; conditions: 168 h
[2] = Acute toxicity in CF1 mouse; format: organism-based; conditions: in vivo
W256 [3] = assay: Antitumor activity against rat Walker 256 cells allografted in Sprague-Dawley rat assessed as tumor growth inhibition at 2.5 mg/kg, ip qd relative to control; format: functional; conditions: route intraperitoneal
W256 [4] = assay: Antitumor activity against rat Walker 256 cells allografted in Sprague-Dawley rat assessed as host survival days at 2.5 mg/kg, ip qd; format: functional; conditions: route intraperitoneal
Method in brief: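 Walker 256 ascites cells were implanted ip into male Sprague-Dawley rats (75 ± 10 g). Compound in 0.05% Tween-water was given ip at 2.5 mg/kg/day, and the day of death was recorded. T/C was calculated from the mean survival time per group according to the NIH protocol. Melphalan served as the internal standard.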

P388 [5] = assay: Antitumor activity against mouse P388 cells allografted in DBA/2 mouse assessed as host survival at 20 mg/kg, ip qd; format: functional; conditions: route intraperitoneal
Method in brief: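 P388 leukaemia cells were implanted on day 0 in male DBA/2 mice (20 g). Compound was dosed ip at 20 mg/kg/day. T/C survival values were calculated according to the NIH protocol. 5-Fluorouracil served as the internal standard.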

Ehrlich [6] = assay: Antitumor activity against mouse EAC allografted in CF1 mouse assessed as host survival at 33 mg/kg/day measured on day 7; format: functional, organism-based
Ehrlich [7] = assay: Antitumor activity against mouse EAC allografted in CF1 mouse assessed as tumor volume at 33 mg/kg/day measured on day 7; format: functional
P388 [8] = assay: Antitumor activity against mouse P388 cells allografted in DBA/2 mouse assessed as tumor growth inhibition at 20 mg/kg, ip qd relative to control; format: functional; conditions: route intraperitoneal
[9] = Chemical stability of the compound by TLC analysis; format: physicochemical
[10] = Chemical stability of the compound assessed as optical rotation; format: physicochemical

Row | Structure (SMILES) | inhibition in vivo at 33 mg/kg/day (Ehrlich [1]) [%] | LD50 [2] [µmol/kg] | T/C (W256 [3]) | Survival (W256 [4]) [days] | Survival (P388 [5]) [days] | Survival (Ehrlich [6]) | Activity (Ehrlich [7]) [mL] | T/C (P388 [8]) | Stability [9] | Stability [10]
1 | O=C(N[C@H](Cc1ccccc1)C(=O)OC(Br)CBr)OCc1ccccc1 (some centres undefined) | 100 | 310 | 117 | 8.7 | 7.5 | Active | 0 | 92 | – | –
2 | CC(=O)N[C@@H](Cc1ccccc1)C(=O)OCC#N | 16 | – | – | – | – | Active | 3.9 | – | Stable | Stable
3 | O=C(N[C@@H](Cc1ccccc1)C(=O)OC(Br)CBr)OCc1ccccc1 (some centres undefined) | 100 | 150 | 305 | 23 | 6.7 | Active | 0 | 83 | – | –
4 | Cl.N#CCOC(=O)[C@@H](N)Cc1ccccc1 | 9 | – | – | – | – | – | 2.5 | – | Stable | Stable
5 | N[C@H](CO)Cc1ccccc1 [L-PHENYLALANINOL] | 92 | 500 | – | – | – | – | 0.6 | – | – | –
6 | Cc1ccc(S(=O)(=O)N[C@@H](Cc2ccccc2)C(=O)OCC#N)cc1 | 97 | 730 | 113 | 8.5 | 9.1 | – | 0.4 | 112 | Stable | Stable
7 | CCOC(=O)[C@H](Cc1ccccc1)NC(=O)/C=C/c1ccccc1 | 0 | – | – | – | – | Active | 5 | – | – | –
8 | C=COC(=O)[C@@H](Cc1ccccc1)NC(=O)OCc1ccccc1 | 36 | 1540 | – | – | – | Active | 3.6 | – | Stable | Stable
9 | C=COC(=O)[C@H](Cc1ccccc1)NS(=O)(=O)c1ccc(C)cc1 | 56.8 | – | – | – | – | – | 3.8 | – | Stable | Stable
10 | N#CCOC(=O)[C@H](Cc1ccccc1)NC(=O)[C@H](Cc1ccccc1)NC(=O)OCc1ccccc1 | 52 | – | – | – | – | Active | 1.5 | – | Stable | Stable
11 | Cc1ccc(S(=O)(=O)N[C@@H](Cc2ccccc2)C(=O)O)cc1 | 84 | – | – | – | – | Active | 0.5 | – | – | –
12 | O=C(/C=C/c1ccccc1)N[C@@H](Cc1ccccc1)C(=O)O | 58 | 740 | – | – | – | Active | 2.1 | – | – | –
13 | N#CCOC(=O)C(Cc1ccccc1)NC(=O)OCc1ccccc1 (racemic) | 86 | 760 | – | – | – | Active | 0.4 | – | Stable | Stable
14 | C=COC(=O)[C@@H](N)Cc1ccccc1.Cl | 41 | – | – | – | – | – | 2.2 | – | Stable | Stable
15 | C=COC(=O)[C@H](Cc1ccccc1)NC(=O)c1ccccc1 | 56.8 | – | – | – | – | Active | 2.1 | – | Stable | Stable
16 | O=C(NC(Cc1ccccc1)C(=O)O)OCc1ccccc1 (racemic) | 52 | – | – | – | – | – | 2.6 | – | – | –
17 | O=C(O)CCCc1ccc(N(CCCl)CCCl)cc1 [CHLORAMBUCIL] | – | 61 | – | – | – | – | – | – | – | –
18 | C=COC(=O)C(Cc1ccccc1)NC(=O)OCc1ccccc1 (racemic) | 58 | 1540 | – | – | – | Active | 1.3 | – | Stable | Stable
19 | O=Cc1ccccc1 [BENZALDEHYDE] | 69 | – | – | – | – | Active | 0.8 | – | – | –
20 | N#CCOC(=O)[C@@H](Cc1ccccc1)NC(=O)OCc1ccccc1 | 72 | 80 | – | – | – | – | 1 | – | Stable | Stable
